High-throughput results from PubChem.
Only some compounds are listed: those with a hit (about 2.2% of all), similar ones and a draw of the others.
PAD4 inh: human PAD4 inhibitors, primary screen, biochemical, fluorescence polarization, 1536-well format; Protein-arginine deiminase type-4 (Homo sapiens), Q9UM07; hit rate 0.41% among 330,000; inhibition, % at 6.36 µM; recombinant PAD4, RCA probe fluorescence polarization;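 active means percent inhibition above a cutoff equal to the mean of all tested compounds plus 3 SD, cut at about 15% in these data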;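 further: 0% = PAD4 with RCA probe and DMSO and 100% = probe without PAD4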
GSTO1 counter: inhibitors of recombinant GSTO1, primary screen, counter-screen for RBBP9 inhibitor project, biochemical, fluorescence polarization; hit rate 1.1% among 300,000; inhibition, % at 5.96 µM; AID 1974, 2009; activity-based probe fluorescence polarization; Glutathione S-transferase omega-1 (Homo sapiens), P78417;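 active means inhibition above the campaign mean inhibition plus 3 SD, cut at about 35% in these data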;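 further: 0% = GSTO1-1 with DMSO and 100% = wells lacking GSTO1-1 enzyme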
Target sequence (P78417 whole entry, looked up): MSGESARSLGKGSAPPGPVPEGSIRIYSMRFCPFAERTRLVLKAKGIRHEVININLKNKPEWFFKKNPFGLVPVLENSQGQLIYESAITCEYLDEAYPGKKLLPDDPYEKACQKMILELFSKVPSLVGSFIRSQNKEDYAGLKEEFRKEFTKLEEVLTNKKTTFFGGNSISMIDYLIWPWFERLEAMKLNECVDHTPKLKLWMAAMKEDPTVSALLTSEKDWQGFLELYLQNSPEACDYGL
UBC13 polyUb: UBC13 polyubiquitin chain formation inhibitors, primary screen, biochemical, TR-FRET, uHTS | Ubiquitin-conjugating enzyme E2 N (Homo sapiens), P61088 | inhibition, % at 20 µM | hit rate 0.47% among 330,000 | AID 485273, 2010; in the data active means inhibition above about 45%, passing the limit was not always enough; inconclusive means no clear call, values can overlap the other calls
Target sequence (P61088 whole entry, looked up): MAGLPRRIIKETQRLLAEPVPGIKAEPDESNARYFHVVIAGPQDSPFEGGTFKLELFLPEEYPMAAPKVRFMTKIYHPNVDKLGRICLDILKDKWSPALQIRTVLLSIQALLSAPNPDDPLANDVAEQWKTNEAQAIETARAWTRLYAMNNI
Rin1 Abl inh: inhibitors of Rin1-Abl protein binding, primary screen, biochemical, TR-FRET | Tyrosine-protein kinase ABL1 (Homo sapiens) + Ras and Rab interactor 1 (Homo sapiens), … | inhibition, % at 7.35 µM | hit rate 0.4% among 360,000 | AID 588664, 2011; in the data active means inhibition above about 5%, passing the limit was not always enough
UBC9 SUMO inh: inhibitors of in vitro SUMOylation cascade, primary screen, biochemical, HTRF, uHTS. HTRF SUMOylation assay, SAE1/SAE2 + UBC9. inhibition, % at 35 µM. hit rate 0.36% among 290,000; in the data active means inhibition above about 50%, passing the limit was not always enough; inconclusive means no clear call, values can overlap the other calls
Target sequence (P63279 whole entry, looked up): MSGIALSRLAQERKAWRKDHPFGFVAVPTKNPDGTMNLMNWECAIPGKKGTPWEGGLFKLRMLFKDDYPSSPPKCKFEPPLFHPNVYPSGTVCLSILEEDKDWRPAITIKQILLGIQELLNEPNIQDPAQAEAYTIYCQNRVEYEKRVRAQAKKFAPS
Apaf-1 inh: inhibitors of human Apaf-1 apoptosome, primary screen, biochemical, DEVD-Rh110 fluorescence, uHTS; hit rate 0.71% among 330,000; Apoptotic protease-activating factor 1 (Homo sapiens), O14727; reconstituted apoptosome caspase-3 activity; inhibition, % at 20 µM; active means inhibition of at least 40% at 20 µM;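 further: plate controls were DMSO wells for no effect and DEVD-CHO caspase inhibitor wells for full effect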
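Material: reconstituted apoptosome with Apaf-1, cytochrome c, caspase-9, procaspase-3, dATP / Buffer or medium: pH 7.5 Hepes buffer with CHAPS, BSA, DTT / Also added: cytochrome c with DEVD-Rh110 / Schedule: compound with Apaf-1, dATP, procaspase-3 30 min, then 50 min reaction, room temperature / Technique: rhodamine 110 fluorescence at Ex 480/Em 540 nm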
GSTO1 inh conf: GSTO1 inhibitor hit confirmation, counter-screen for RBBP9 inhibitor project, biochemical, fluorescence polarization, triplicate; shares compounds with GSTO1 counter; recombinant GSTO1, probe fluorescence polarization; inhibition, % at 5.96 µM; hit rate 54% among 2,400;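 active means inhibition above the primary screen's cutoff, its mean inhibition plus 3 SD, cut at about 35% in these data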;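 further: loss of polarization as inhibitors block binding of rhodamine sulfonate ester activity probe; 0% = GSTO1 with DMSO and 100% = wells lacking GSTO1 enzyme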
GSTO1 ABPP inh: inhibitors of purified human GSTO1, late-stage follow-up, biochemical, gel ABPP, SE-Rh probe, percent inhibition; AID 463110, 2010; hit rate 30% among 130; shares compounds with GSTO1 counter; recombinant GSTO1, gel ABPP SE-Rh probe fluorescence; inhibition, % at 1 µM;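 active means inhibition of the enzyme GSTO1 above about 75%, limit read from the data; inactive means inhibition below that limit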
* = called active by the depositor; u = inconclusive; x = no result shown.

SMILES | PAD4 inh | GSTO1 counter | UBC13 polyUb | Rin1 Abl inh | UBC9 SUMO inh | Apaf-1 inh | GSTO1 inh conf | others
Cc1nnc(NS(=O)(=O)c2ccc(F)cc2)s1 | x | x | x | -0.5 | x | x | x
COc1ccc(CC(=O)Oc2ccc(C)cc2Br)cc1S(=O)(=O)N1CCOCC1 | -0.5 | 8.5 | 0.8 | -2.9 | x | 17.1 | x
Cc1ccccc1OCC(=O)Nc1ccc(N2CCOCC2)cc1N1CCOCC1 | -2.3 | x | -0.9 | 0.6 | x | 3.5 | x
Cc1ccc(C)c(NC(=O)CSc2nnc(-c3n[nH]c4ccccc34)o2)c1 | -4.0 | 39.1* | 3.5 | -3.6 | 19.7 | 11.0 | 29.4
COC(=O)CCCC1=CC2=C(c3ccccc3)C(=O)C(C)(OC(=O)C3CCCC3)C(=O)C2=CN1CC1CC1 (centres undefined) | -5.8 | 49.1* | -21.4 | 1.8 | 18.6 | 21.1 | 8.3
COCC(C)NC(=O)c1cc(-c2ccc(OC)c(OC)c2)on1 (centres undefined) | -1.1 | 52.6* | 2.2 | 0.5 | 4.0 | -2.8 | 4.0
CCN(CC)CCNc1cc(C)nc2c1C(=O)C(=O)C=C2N1CCCCC1 | 3.0 | 76.9* | -26.3 | -5.1 | 20.7 | 39.7 | 45.0*
Cc1oc2c(c1C(=O)c1ccccc1)C(=O)C(=O)c1ccccc1-2 | 74.0* | 85.0* | -144.9 | -2.5 | 93.1* | 91.4* | 91.1*
COCCCNC(=O)c1csc([C@H]2C[C@H](O)[C@@H](CO)O2)n1 | x | x | x | 0.8 | x | x | x
COc1ccc(S(=O)(=O)C(C#N)c2nc3ccccc3nc2N2CCCCC2)cc1 (centres undefined) | -1.3 | 16.4 | -19.7 | 2.1 | 92.1 | 33.0 | x
Cc1ccc(-c2cc3c(nn2)-c2ccccc2C3=O)cc1 | -8.8 | 17.3 | -19.7 | -2.9 | -7.9 | 26.8 | x
CCOC(=O)C(Cc1ccc(O)cc1)NC(=O)CCc1c[nH]c2ccccc12 (centres undefined) | -1.7 | 38.1* | 1.5 | -1.9 | -7.5 | -0.7 | 4.7
CCCOc1cccc(-c2nn(-c3ccccc3)cc2/C=C(\C#N)C(=O)NCCCn2ccnc2)c1 | -0.4 | -5.2 | 35.4 | 0.1 | 2.5 | 17.0 | x
COc1ccc(C(=O)N2CCCCC2c2cc(C(=O)Nc3cccc(C#N)c3)no2)cc1 (centres undefined) | x | x | x | -0.3 | x | x | x
O=C(CCCCl)NC1=NN(c2ccccc2)C(=O)C1 | -9.5 | 19.4 | x | 0.6 | 4.8 | x | x
O=C(CN1CCOCC1)N/N=C/c1c(O)ccc2ccccc12 | -0.5 | 37.7* | -2.7 | -6.8 | -9.1 | -2.5 | 3.9
CC(=O)N1N=C(c2ccccc2)OC1c1ccc([N+](=O)[O-])s1 (centres undefined) | -12.8 | 41.2* | -9.7 | 1.6 | 28.8 | 36.5 | 13.8
COc1ccc(Cl)cc1-c1cc(C(=O)NCc2ccccc2)[nH]n1 | x | x | x | -4.6 | x | x | x
O=[N+]([O-])c1ccc(/C=[N+](\[O-])[C@@H]2CCCC[C@@H]2/[N+]([O-])=C/c2ccc([N+](=O)[O-])o2)o1 | -11.4 | 39.9* | -24.7 | 0.0 | 13.4 | 10.2 | 18.4
COC1=C(c2ccccc2)C(=O)c2ccccc2C1=O | -12.8 | 43.9* | -45.2 | 3.6 | -10.0 | 16.0 | 35.5*
Cc1ccccc1NC(=O)CSc1nnc(-c2ccco2)c(-c2ccco2)n1 | -7.6 | 54.5* | -6.0 | -0.9 | 64.7* | 32.3 | 17.8
CC(=O)Nc1ccc(C(=O)CCl)cc1 | -9.0 | x | 4.7 | 3.8 | x | 4.9 | x
CCc1ccc(NS(=O)(=O)c2ccc3c(c2)oc(=O)n3C)cc1 | -4.0 | 53.0* | -4.9 | 2.3 | -9.4 | 13.8 | 43.9*
CCOc1ccc(C2C(C(=O)/C=C/c3ccco3)=C(O)C(=O)N2CCN2CCOCC2)cc1OC (centres undefined) | -2.8 | 38.4* | -10.9 | 0.0 | 22.2 | 8.1 | 6.4
COc1cccc(NC(=O)CSc2nnc(-c3ccco3)c(-c3ccco3)n2)c1 | 3.8 | 50.2* | -5.0 | -2.1 | 39.6 | 23.9 | 15.6
SMILES | PAD4 inh | GSTO1 counter | UBC13 polyUb | Rin1 Abl inh | UBC9 SUMO inh | Apaf-1 inh | GSTO1 inh conf | others
Cc1ccc(S(=O)(=O)/N=C2/C=C(C3C(=O)CC(C)(C)CC3=O)C(=O)c3ccccc32)cc1 | -1.5 | 61.0* | -29.0 | 0.6 | 23.3 | 28.1 | 10.9
CCN1/C(=C/C=C/c2oc3ccc4ccccc4c3[n+]2CC)Oc2ccc3ccccc3c21 | -73.4 | -34.5 | u | x | 89.9* | 76.3* | x
CC(=O)NCCc1cnc[nH]1 | 1.3 | 47.3* | 5.8 | 1.9 | 0.5 | 0.2 | 3.3
CC(=O)N(/N=C1\Sc2ccccc2C1=O)c1ccccc1 | x | x | x | 2.0 | 44.1 | x | x
COc1ccc(NC(=S)NC(=O)c2ccc(Br)o2)cc1 | -5.3 | 45.3* | -4.6 | -0.7 | -2.7 | 1.4 | 34.6
Cc1ccccc1-n1c(SC(C)C(=O)NCC2CCCO2)nnc1-c1ccncc1 (centres undefined) | x | x | x | 5.0 | x | x | x
CCCC1NC(=S)N(C2CCCCC2)C1=O (centres undefined) | -0.5 | 40.2* | 6.7 | -0.3 | 1.4 | 9.7 | 2.9
Cc1ccc(N(CCC#N)C(=O)CCl)cc1C | 9.3 | 93.4* | 11.3 | -0.8 | 1.8 | -7.8 | 90.1* | GSTO1 ABPP inh=18.0
COc1ccc(C(=O)Nc2nnc([C@@H]3C[C@H](O)[C@@H](CO)O3)s2)cc1 | x | x | x | -2.7 | x | x | x
CCOc1ccc(-c2csc(/C(C#N)=C\c3ccc(O)c([N+](=O)[O-])c3)n2)cc1 | -1.0 | 43.1* | -110.9 | 1.6 | 39.7 | 14.6 | 53.9*
CC(C)=CCc1c(O)c(CC=C(C)C)c2c(c1O)-c1cc(O)c(O)cc1CC2 | 1.9 | 38.9* | -8.3 | x | x | 18.8 | -6.8
CCCCC1OC2(C)OC(=N)C1(C#N)C(C#N)(C#N)C2c1ccccc1 (centres undefined) | 8.8 | 4.8 | x | -0.2 | 12.6 | x | x
